# Measured values published in ChEMBL document CHEMBL5046302, “Identification and Evaluation of Brominated Carbazoles as a Novel Antibiotic Adjuvant Scaffold in MRSA” (2022).
# The source made the active and inactive calls. The calls are words filed in the database; no cut-off is given here.
# Assays:
# Assay type in all cases: functional
# [1] = tested on: Staphylococcus aureus; assay: Potentiation of oxacillin induced antibacterial activity against methicillin-resistant Staphylococcus aureus assessed as fold decrease in blaI gene expression at 25 uM by RT-qPCR analysis
# Summary of the method: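 Fold dampening is the relative mRNA level of the gene, normalised to 16S rRNA, in oxacillin-treated cells divided by that in cells cotreated with oxacillin plus carbazole. Carbazole was used at 25 or 50 μM, as given in each line.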
# [2] = tested on: Staphylococcus aureus; assay: (§1) Potentiation of ampicillin induced antibacterial activity against methicillin-resistant Staphylococcus aureus USA300 assessed as fold change in ampicillin MIC at 25 uM after 18 hrs by CLSI protocol based broth microdilution assay
# [3] = tested on: Staphylococcus aureus; assay: as §1, with “oxacillin” for “ampicillin”, “USA300 harboring stk1 deletion mutant co-transfected with a plasmid bearing stk1” for “USA300”
# [4] = tested on: Staphylococcus aureus; assay: Potentiation of ceftazidime induced antibacterial activity against methicillin-resistant Staphylococcus aureus USA300 assessed as ceftazidime MIC at 25 uM after 18 hrs by CLSI protocol based broth microdilution assay
# [5] = tested on: Staphylococcus aureus; assay: Potentiation of methicillin induced antibacterial activity against methicillin-resistant Staphylococcus aureus USA300 assessed as methicillin MIC at 25 uM after 18 hrs by CLSI protocol based broth microdilution assay
# [6] = tested on: Staphylococcus aureus; assay: Potentiation of ceftazidime induced antibacterial activity against methicillin-resistant Staphylococcus aureus ATCC 43300 assessed as ceftazidime MIC at 25 uM after 18 hrs by CLSI protocol based broth microdilution assay
# [7] = tested on: Staphylococcus aureus; assay: Potentiation of ampicillin induced antibacterial activity against methicillin-resistant Staphylococcus aureus USA300 assessed as ampicillin MIC at 25 uM after 18 hrs by CLSI protocol based broth microdilution assay
# [8] = tested on: Staphylococcus aureus; assay: Potentiation of methicillin induced antibacterial activity against methicillin-resistant Staphylococcus aureus ATCC 43300 assessed as methicillin MIC at 25 uM after 18 hrs by CLSI protocol based broth microdilution assay
# [9] = tested on: Staphylococcus aureus; assay: Potentiation of oxacillin induced antibacterial activity against methicillin-resistant Staphylococcus aureus USA300 assessed as fold change in oxacillin MIC at 25 uM after 18 hrs by CLSI protocol based broth microdilution assay
# [10] = tested on: Staphylococcus aureus; assay: Potentiation of oxacillin induced antibacterial activity against methicillin-resistant Staphylococcus aureus ATCC 43300 assessed as fold change in oxacillin MIC at 25 uM after 18 hrs by CLSI protocol based broth microdilution assay
# [11] = tested on: Staphylococcus aureus; assay: Potentiation of methicillin induced antibacterial activity against methicillin-resistant Staphylococcus aureus USA100 assessed as methicillin MIC at 25 uM after 18 hrs by CLSI protocol based broth microdilution assay
# [12] = tested on: Staphylococcus aureus; assay: Upregulation of mecA gene expression in methicillin-resistant Staphylococcus aureus ATCC 43300 at 25 uM by RT-PCR method
# [13] = tested on: Staphylococcus aureus; assay: Potentiation of oxacillin induced antibacterial activity against methicillin-resistant Staphylococcus aureus USA300 harboring stk1 deletion mutant assessed as oxacillin MIC at 50 uM after 18 hrs by CLSI protocol based broth microdilution assay
Structure (SMILES),fold change (FC) [1],fold change (FC) [2],fold change (FC) [3],MIC [4] [µg/mL],MIC [5] [µg/mL],MIC [6] [µg/mL],MIC [7] [µg/mL],MIC [8] [µg/mL],fold change (FC) [9],fold change (FC) [10],MIC [11] [µg/mL],Activity [12],MIC [13] [µg/mL]
Brc1cccc2[nH]c3ccccc3c12,4.65,4,8,256,8,64,2,4,4,4,32,inactive,
Brc1cccc2c1[nH]c1ccccc12,,,,,,,,,,,,,0.25
